{"source": "paper PMC3920952", "about": "(Cell Death & Disease, 2013)", "molecules": {"B1": {"name": "HGS-ETR2: agonistic anti-TRAIL-R2 antibody used as a positive control for apoptotic cell death (antibody, chains of the INN, looked up, V domains shown)", "VH": "EVQLVQSGGGVERPGGSLRLSCAASGFTFDDYGMSWVRQAPGKGLEWVSGINWNGGSTGYADSVKGRVTISRDNAKNSLYLQMNSLRAEDTAVYYCAKILGAGRGWYFDLWGKGTTVTVSS", "VL": "SSELTQDPAVSVALGQTVRITCQGDSLRSYYASWYQQKPGQAPVLVIYGKNNRPSGIPDRFSGSSSGNTASLTITGAQAEDEADYYCNSRDSSGNHVVFGGGTKLTVL"}}, "key": {"[1]": {"tested_on": "Jurkat cells", "assay": "Cell death by propidium iodide staining and flow cytometry", "format": "cell-based", "conditions": "15 μM, 18 h, 0.5% FBS; mean of three independent experiments", "how_it_was_run": "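Cells seeded at 4×10^5/ml in medium with 0.5% FBS and exposed for 18 h to TAT-fused truncated test peptides (15 μM) or TAT alone. Cells were washed in PBS and resuspended in PI solution (50 μg/ml PI, 0.1% sodium citrate, 0.1% Triton X-100). Flow cytometry gave the sub-G1 fraction. Mean ± S.D. of three independent experiments; two-tailed Student's t-test versus TAT.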"}, "[2]": {"tested_on": "Jurkat cells", "assay": "ATP-based cell viability assay", "how_it_was_run": "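Jurkat cells (RPMI, 10% FBS, 1.5 mmol/l L-glutamine) seeded in half-surface 96-well plates. Treated overnight/18 h with test peptide, TAT-only peptide or vehicle under low serum (0.5–5% FBS). Single-concentration runs used 15 μM. ATP measured by CellTiter-Glo luminescence and expressed as % of vehicle-treated control. Single-concentration values are mean ± S.D. of four independent experiments.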"}, "[3]": {"tested_on": "K562 cells", "assay": "Trypan blue exclusion assay", "format": "cell-based", "conditions": "20 μM, 15-min treatment", "how_it_was_run": "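K562 cells were exposed to 20 μM test peptide or TAT in medium with 0.5% FBS, either over a time course (minutes) or for 18 h. Cells in suspension were mixed 1:1 with 0.4% Trypan blue. Viable (dye-negative) cells were counted on an automated cell counter. Values are mean ± S.D.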"}, "[4]": {"tested_on": "Jurkat cells", "assay": "Trypan blue exclusion assay", "format": "cell-based", "how_it_was_run": "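Jurkat cells cultured in 96-well plates and treated with TAT or test peptide overnight (10–15 μM range). In the caspase-inhibitor arm, cells were preincubated 30 min with zVAD-fmk or vehicle, then treated 17 h (TAT 10 μM). Suspended cells were mixed 1:1 with 0.4% Trypan blue, and viable cells were counted on a TC10 automated counter.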"}, "[5]": {"assay": "Particle size by dynamic light scattering", "format": "physicochemical", "conditions": "PBS pH 7.4, 25 °C", "how_it_was_run": "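Test peptide at 60 μM in PBS, pH 7.4, at 25 °C was filtered and degassed, then scanned in a 1-mm path quartz cuvette. 90° light scattering was recorded for 3 min. Particle radius was derived by CONTIN analysis of the DLS data.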"}, "[6]": {"assay": "Tolerability in xenograft-bearing mice", "format": "in vivo, nu/nu mice", "conditions": "mice treated for 18 days, 2.0 and 8.0 mg/kg daily i.p.", "how_it_was_run": "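HCT116 cells (1×10^6) injected s.c. into the right flank of 7–8-week-old female nu/nu mice. After 1 week, mice were randomized into four groups of eight. Groups received daily i.p. test peptide (2.0 or 8.0 mg/kg) or TAT (1.3 or 5.3 mg/kg) for 18 days. Body weight was monitored. Liver, brain, heart, lung and spleen sections were assessed by H&E staining.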"}}}
{"molecule": "CTADMS [killerFLIP-C]", "values": [{"measurement": "cell death (PI staining)", "setting": "[1]", "result": 14.6, "unit": "%"}]}
{"molecule": "FALFCTSW [scrambled killerFLIP-E]", "values": [{"measurement": "relative ATP levels compared with vehicle-treated cells", "setting": "[2]; 18 h, comparison with scrambled variant (Figure 4c), concentration not given", "result": 12.7, "unit": "%"}]}
{"molecule": "YGRKKRRQRRR [TAT, reference compound]", "values": [{"measurement": "Trypan blue-negative cells", "setting": "[3]", "result": 83, "unit": "%"}, {"measurement": "cells excluding Trypan blue", "setting": "[4]; 10 μM TAT, 17 h, no zVAD-fmk", "result": 78, "unit": "%"}, {"measurement": "cell death (Trypan blue exclusion)", "setting": "[4]; 10 μM, 17 h", "result": "did not induce cell death"}, {"measurement": "Trypan blue-negative cells", "setting": "[4]; 20 μM, 15-min treatment", "result": 75.2, "unit": "%"}, {"measurement": "self-assembly into micelles in aqueous solution (DLS)", "setting": "[5]", "result": "does not"}]}
{"molecule": "YGRKKRRQRRRREADFFWSLCTADMS [killerFLIP]", "values": [{"measurement": "tolerability", "setting": "[6]", "result": "generally well tolerated"}, {"measurement": "cell death, share of Jurkat cells (Trypan blue exclusion)", "setting": "[4]; 10–15 μM, overnight", "result": "~50", "unit": "%"}, {"measurement": "effect on cell viability (relative ATP levels)", "setting": "[2]; overnight treatment, various concentrations, low serum (0.5–5% FBS)", "result": "concentration-dependent decrease in cell viability"}]}
{"molecule": "B1", "values": [{"measurement": "Trypan blue-negative cells", "setting": "[4]; HGS-ETR2 1 μg/ml, 17 h, after 30 min pre-treatment with 20 μM zVAD-fmk", "result": 70, "unit": "%"}, {"measurement": "Trypan blue-negative cells", "setting": "[4]; HGS-ETR2 1 μg/ml, 17 h, no zVAD-fmk", "result": 11, "unit": "%"}]}
